Reference: ChEMBL document CHEMBL4715860 (J Med Chem, 2020)
Activity calls are given as the source filed them. No cut-off for these calls is given here.

Legend:
[1] = Metabolic stability in CD1 mouse hepatocytes assessed as parent compound remaining at 5 uM incubated for 3 hrs by LC-MS analysis; type: ADME, cell-based, Hepatocyte; details: read-out: Stabilty
Outline: (§1)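 Cryopreserved primary hepatocytes in suspension (CD-1 mouse, Sprague-Dawley rat, Beagle dog, human). Compound diluted from 10 mM DMSO stock to 5 μM final. Sampled at 0, 15, 60, 90 and 180 min, protein precipitated with ACN plus internal standard, supernatant analysed by LC−MS. Run in duplicate. 7-ethoxycoumarin as positive control. Hepatocyte-free medium incubations as negative control.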

[2] = Metabolic stability in Beagle dog hepatocytes assessed as parent compound remaining at 5 uM incubated for 3 hrs by LC-MS analysis; type: ADME, cell-based, Canis lupus familiaris, Hepatocyte; details: read-out: Stabilty; outline: as §1
[3] = Metabolic stability in human hepatocytes assessed as parent compound remaining at 5 uM incubated for 3 hrs by LC-MS analysis; type: ADME, cell-based, Hepatocyte; details: read-out: Stabilty; outline: as §1
[4] = Intrinsic clearance in CD1 mouse hepatocytes assessed per million cells at 5 uM incubated for 3 hrs by LC-MS analysis; type: ADME, cell-based, Hepatocyte; details: read-out: CLH
Outline: (§2)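 Cryopreserved primary hepatocytes in suspension from CD-1 mouse, Sprague-Dawley rat, Beagle dog and human. Compound at 5 μM final (from 10 mM DMSO stock). Samples taken at 0, 15, 60, 90 and 180 min and quenched with ACN plus internal standard. Parent quantified by LC-MS. Hepatocyte-free medium incubations served as negative control; 7-ethoxycoumarin as positive control. Duplicate; CLint per 10^6 cells and t1/2.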

[5] = Metabolic stability in CD1 mouse hepatocytes assessed as half-life at 5 uM incubated for 3 hrs by LC-MS analysis; type: ADME, cell-based, Hepatocyte; outline: as §2
[6] = system: Rattus norvegicus; assay: In vivo inhibition of PI3Kalpha Sprague-Dawley rat assessed as increase in plasma insulin concentration at 5 mg/kg, po measured after 8 hrs by ELISA; type: functional, organism-based
Outline: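 Male Sprague Dawley rats dosed orally at 5 mg/kg; plasma insulin and glucose followed over time against vehicle, n = 3, mean ± SEM.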

[7] = Cmax in C57BL/6J mouse plasma at 10 mg/kg, po administered as single dose by mass spectrometry based UHPLC analysis; type: ADME, organism-based; parameters: route oral, dose 10 mg/kg
Outline: (§3)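 Female C57BL/6J mice, one oral dose of 10 mg/kg in 20% Captisol; plasma and brain levels over time, n = 3 per time point (mean).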

[8] = Tmax in C57BL/6J mouse plasma at 10 mg/kg, po administered as single dose by mass spectrometry based UHPLC analysis; type: ADME, organism-based
Outline: (§4)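 Female C57BL/6J mice dosed orally at 10 mg/kg in 20% Captisol, either once or once daily for 4 days with sampling after the last dose on day 4. Plasma and brain concentrations followed over time. Tmax taken from at least 3 time points.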

[9] = AUC (0 to 8 hrs) in C57BL/6J mouse plasma at 10 mg/kg, po administered as single dose by mass spectrometry based UHPLC analysis; type: ADME, organism-based; parameters: time < 8 hr, route oral, dose 10 mg/kg; outline: as §3
[10] = Elimination half life in C57BL/6J mouse plasma at 10 mg/kg, po administered once a day for 4 consecutive days by mass spectrometry based UHPLC analysis; type: ADME, organism-based; details: time 4 day, read-out: beta t1/2 (converted)
Outline: (§5)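 Female C57BL/6J mice given 10 mg/kg p.o. in 20% Captisol once daily for 4 consecutive days. Plasma and brain sampled after the final dose on day 4, n = 3 per time point.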

[11] = Tmax in C57BL/6J mouse brain at 10 mg/kg, po administered as single dose by mass spectrometry based UHPLC analysis; type: ADME, organism-based; outline: as §4
[12] = Elimination half life in C57BL/6J mouse brain at 10 mg/kg, po administered as single dose by mass spectrometry based UHPLC analysis; type: ADME, organism-based; details: read-out: beta t1/2 (converted); outline: as §3
[13] = Elimination half life in C57BL/6J mouse brain at 10 mg/kg, po administered once a day for 4 consecutive days by mass spectrometry based UHPLC analysis; type: ADME, organism-based; details: time 4 day, read-out: beta t1/2 (converted); outline: as §5
[14] = Elimination half life in C57BL/6J mouse plasma at 25 mg/kg, po administered as single dose by mass spectrometry based UHPLC analysis; type: ADME, organism-based; details: read-out: beta t1/2 (converted)
Outline: (§6)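 One oral dose of 25 mg/kg to female C57BL/6J mice. Plasma and brain concentrations followed over time, n = 3 per time point (mean).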

[15] = AUC (0 to 8 hrs) in C57BL/6J mouse plasma at 25 mg/kg, po administered as single dose by mass spectrometry based UHPLC analysis; type: ADME, organism-based; parameters: time < 8 hr, route oral, dose 25 mg/kg; outline: as §6
[16] = system: Mus musculus; assay: In vivo inhibition of mTORC2 in C57BL/6J mouse assessed as reduction in PKB/Akt phosphorylation at Ser473 in brain at 25 mg/kg, po measured after 0.5 to 2 hrs by Western blot analysis; type: functional, organism-based; details: time 0.5-2 hrs
Outline: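 Time course in female C57BL/6J mice after 25 mg/kg p.o.: cortex taken at set time points and western blotted for pS6 and pPKB. Signals quantified against α-tubulin as % of control cortex; n = 3 per time point and n = 9 controls. Brain compound level measured in the same mice.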

[17] = Toxicity in Balb/c nude mouse assessed as change in body weight at 100 mg/kg, po administered once daily for 14 days measured for 7 days starting from post last dose; type: organism-based; details: in vivo, 504 h, time 21 day
[18] = system: Mus musculus; assay: Protection against Tsc1-GFAP knockout induced mortality in Balb/c mouse assessed as increase in survival rate administered orally twice a day measured post last dose; type: functional, organism-based
Outline: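 Tsc1GFAPCKO mice (Tsc1 conditionally inactivated mainly in glia). Oral dosing from P21 at 10, 25, 50 mg/kg qd or 50 mg/kg bid, n = 7–10 per group. Controls were vehicle and a comparator at 10 mg/kg. Body weight tracked. Survival followed from P21 to death or censoring at P90, compared by log-rank test.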

remaining at 3 h, 5 µM [1]: 48.4%
remaining at 3 h, 5 µM [2]: 75.6%
remaining at 3 h, 5 µM [3]: 44%
hepatocyte CLint at 5 µM [4]: 4.3 µL/min/1e6 cells
half-life at 5 µM [5]: 3.35 h
Cmax [7]: 1100 ng/mL
Tmax [8]: 0.5 h
AUC(0-t) at 8 h [9]: 2940 ng·h/mL
half-life [10]: 2.2 h
Tmax [11]: 0.5 h
half-life [12]: 2.9 h
half-life [13]: 2.3 h
half-life [14]: 2.4 h
AUC(0-t) at 8 h [15]: 10300 ng·h/mL
Compound: C[C@@H]1COCCN1c1nc(-c2cnc(N)cc2C(F)F)nc(N2[C@H](C)COC[C@@H]2C)n1
inhibition [6]: inactive
inhibition [16]: Active
Activity [17]: Non-Toxic
Activity [18]: Dose-dependent effect
